Reference: ChEMBL document CHEMBL3779833, “Hydroxyurea derivatives of irofulven with improved antitumor efficacy” (Bioorg Med Chem Lett, 2016)
Calls of active or inactive are those of the source. No cut-off for these calls is given here.

Assays:
[1] = Cytotoxicity against human CHRF-288-11 cells after 48 hrs by trypan blue exclusion assay; format: cell-based
Procedure, shortened: (§1)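 Cells exposed to drug for 48 h; growth measured by trypan blue exclusion. IC50 is the concentration giving 50% growth inhibition; values reported in nM.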

[2] = Cytotoxicity against human MV522 cells after 48 hrs by trypan blue exclusion assay; format: functional, cell-based; conditions: MV522, 48 h; procedure, shortened: as §1
MDA-MB-231 = assay: Cytotoxicity against human MDA-MB-231 cells after 48 hrs by sulforhodamine B assay; format: functional, cell-based; conditions: MDA-MB-231, 48 h
[3] = Cytotoxicity against human OVCAR5 cells after 48 hrs by sulforhodamine B assay; format: functional, cell-based; conditions: OVCAR-5, 48 h
[4] = Cytotoxicity against human Caki1 cells after 48 hrs by sulforhodamine B assay; format: functional, cell-based; conditions: CAKI-1, 48 h
[5] = Cytotoxicity against human PC3 cells after 48 hrs by sulforhodamine B assay; format: functional, cell-based; conditions: PC-3, 48 h
786-0 = assay: Cytotoxicity against human 786-0 cells after 48 hrs by sulforhodamine B assay; format: functional, cell-based; conditions: 786-0, 48 h
[6] = Cytotoxicity against human HCT116 cells after 48 hrs by sulforhodamine B assay; format: functional, cell-based; conditions: HCT-116, 48 h
Malme-3M = assay: Cytotoxicity against human MALME-3M cells after 48 hrs by sulforhodamine B assay; format: functional, cell-based
[7] = Selectivity index, ratio of IC50 for human CHRF-288-11 cells to IC50 for human MV522 cells; format: functional
Procedure, shortened: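 Ratio of the IC50 in megakaryocytic CHRF 288-11 (non-target) cells to the IC50 in MV522 adenocarcinoma (target) cells.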

[8] = Cytotoxicity against human OVCAR4 cells after 48 hrs by sulforhodamine B assay; format: functional, cell-based; conditions: OVCAR-4, 48 h
[9] = Cytotoxicity against human HOP92 cells after 48 hrs by sulforhodamine B assay; format: functional, cell-based; conditions: HOP-92, 48 h
NCI-H226 = assay: Cytotoxicity against human NCI-H226 cells after 48 hrs by sulforhodamine B assay; format: functional, cell-based; conditions: NCI-H226, 48 h
NCI-H322M = assay: Cytotoxicity against human NCI-H322M cells after 48 hrs by sulforhodamine B assay; format: functional, cell-based
[10] = Cytotoxicity against human SNB75 cells after 48 hrs by sulforhodamine B assay; format: functional, cell-based; conditions: SNB-75, 48 h
[11] = Cytotoxicity against human HOP62 cells after 48 hrs by sulforhodamine B assay; format: functional, cell-based; conditions: HOP-62, 48 h
SK-MEL-28 = assay: Cytotoxicity against human SK-MEL-28 cells after 48 hrs by sulforhodamine B assay; format: functional, cell-based; conditions: SK-MEL-28, 48 h
[12] = Cytotoxicity against human RXF393 cells after 48 hrs by sulforhodamine B assay; format: functional, cell-based; conditions: RXF 393, 48 h
NCI-H23 = assay: Cytotoxicity against human NCI-H23 cells after 48 hrs by sulforhodamine B assay; format: functional, cell-based; conditions: NCI-H23, 48 h
[13] = Cytotoxicity against human BT549 cells after 48 hrs by sulforhodamine B assay; format: functional, cell-based; conditions: BT-549, 48 h
MCF7 = assay: Cytotoxicity against human MCF7 cells after 48 hrs by sulforhodamine B assay; format: functional, cell-based; conditions: MCF7, 48 h
[14] = Cytotoxicity against human COLO205 cells after 48 hrs by sulforhodamine B assay; format: functional, cell-based; conditions: COLO 205, 48 h
MV522 = assay: Antitumor activity against human MV522 cells xenografted in Balb/c nu/nu mouse assessed as inhibition of tumor growth at 10 mg/kg, ip administered thrice a week for 3 weeks; format: functional, organism-based
Procedure, shortened: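 MV522 tumour xenografts in Balb/c nu/nu mice; drugs given intraperitoneally 3 times a week for 3 consecutive weeks at 10 mg/kg, the dose compared across agents; N = 8 per group.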

M14 = assay: Cytotoxicity against human M14 cells after 48 hrs by sulforhodamine B assay; format: functional, cell-based; conditions: M14, 48 h
[15] = Cytotoxicity against human DU145 cells after 48 hrs by sulforhodamine B assay; format: functional, cell-based; conditions: DU-145, 48 h, read-out: pIC50 (converted)
[16] = Cytotoxicity against human UO31 cells after 48 hrs by sulforhodamine B assay; format: functional, cell-based; conditions: UO-31, 48 h
[17] = Cytotoxicity against human OVCAR3 cells after 48 hrs by sulforhodamine B assay; format: functional, cell-based; conditions: OVCAR-3, 48 h
A498 = assay: Cytotoxicity against human A498 cells after 48 hrs by sulforhodamine B assay; format: functional, cell-based; conditions: A498, 48 h
[18] = Cytotoxicity against human LOXIMVI cells after 48 hrs by sulforhodamine B assay; format: functional, cell-based; conditions: LOX IMVI
[19] = Cytotoxicity against human SF268 cells after 48 hrs by sulforhodamine B assay; format: functional, cell-based; conditions: SF-268, 48 h
[20] = Cytotoxicity against human SF539 cells after 48 hrs by sulforhodamine B assay; format: functional, cell-based; conditions: SF-539, 48 h
SK-MEL-2 = assay: Cytotoxicity against human SK-MEL-2 cells after 48 hrs by sulforhodamine B assay; format: functional, cell-based; conditions: SK-MEL-2, 48 h
[21] = Cytotoxicity against human HCT15 cells after 48 hrs by sulforhodamine B assay; format: functional, cell-based; conditions: HCT-15, 48 h
[22] = Cytotoxicity against human SNB19 cells after 48 hrs by sulforhodamine B assay; format: functional, cell-based; conditions: SNB-19, 48 h
[23] = Cytotoxicity against human OVCAR8 cells after 48 hrs by sulforhodamine B assay; format: functional, cell-based; conditions: OVCAR-8, 48 h
NCI-H522 = assay: Cytotoxicity against human NCI-H522 cells after 48 hrs by sulforhodamine B assay; format: functional, cell-based; conditions: NCI-H522, 48 h
[24] = Cytotoxicity against human SW620 cells after 48 hrs by sulforhodamine B assay; format: functional, cell-based; conditions: SW-620, 48 h
T47D = assay: Cytotoxicity against human T47D cells after 48 hrs by sulforhodamine B assay; format: functional, cell-based
[25] = Cytotoxicity against human IGROV1 cells after 48 hrs by sulforhodamine B assay; format: functional, cell-based; conditions: IGROV-1, 48 h
[26] = Cytotoxicity against human SKOV3 cells after 48 hrs by sulforhodamine B assay; format: functional, cell-based; conditions: SK-OV-3, 48 h
U-251 = assay: Cytotoxicity against human U251 cells after 48 hrs by sulforhodamine B assay; format: functional, cell-based; conditions: U-251, 48 h
[27] = Cytotoxicity against human Hs 578T cells after 48 hrs by sulforhodamine B assay; format: functional, cell-based
[28] = Cytotoxicity against human UACC257 cells after 48 hrs by sulforhodamine B assay; format: functional, cell-based; conditions: UACC-257, 48 h
[29] = Cytotoxicity against human HCC2998 cells after 48 hrs by sulforhodamine B assay; format: functional, cell-based; conditions: HCC 2998, 48 h
EKVX = assay: Cytotoxicity against human EKVX cells after 48 hrs by sulforhodamine B assay; format: functional, cell-based
A549 = assay: Cytotoxicity against human A549 cells after 48 hrs by sulforhodamine B assay; format: functional, cell-based; conditions: A549, 48 h, read-out: pIC50 (converted)
KM12 = assay: Cytotoxicity against human KM12 cells after 48 hrs by sulforhodamine B assay; format: functional, cell-based; conditions: KM12, 48 h
SN12C = assay: Cytotoxicity against human SN12C cells after 48 hrs by sulforhodamine B assay; format: functional, cell-based
[30] = Cytotoxicity against human SF295 cells after 48 hrs by sulforhodamine B assay; format: functional, cell-based; conditions: SF-295, 48 h
NCI-H460 = assay: Cytotoxicity against human NCI-H460 cells after 48 hrs by sulforhodamine B assay; format: functional, cell-based; conditions: NCI-H460, 48 h, read-out: pIC50 (converted)
[31] = Cytotoxicity against human TK10 cells after 48 hrs by sulforhodamine B assay; format: functional, cell-based; conditions: TK-10, 48 h
HT-29 = assay: Cytotoxicity against human HT-29 cells after 48 hrs by sulforhodamine B assay; format: functional, cell-based; conditions: HT-29, 48 h
[32] = Cytotoxicity against human NCI-ADR-RES cells after 48 hrs by sulforhodamine B assay; format: functional, cell-based
SK-MEL-5 = assay: Cytotoxicity against human SK-MEL-5 cells after 48 hrs by sulforhodamine B assay; format: functional, cell-based; conditions: SK-MEL-5, 48 h
ACHN = assay: Cytotoxicity against human ACHN cells after 48 hrs by sulforhodamine B assay; format: functional, cell-based
MDA-MB-435 = assay: Cytotoxicity against human MDA-MB-435 cells after 48 hrs by sulforhodamine B assay; format: functional, cell-based; conditions: MDA-MB-435, 48 h

Q: With `CC(=O)ON(CC1=C(C)C=C2C(=O)[C@](C)(O)C3(CC3)C(C)=C21)C(N)=O` as the molecule, how does the IC50 [1] read?
A: 1900 nM

Q: For `NC(=O)NO` [HYDROXYUREA], which IC50 [2] is on record?
A: > 650000 nM

Q: What does the source list for `CC1=C(CO)C2=C(C)C3(CC3)[C@@](C)(O)C(=O)C2=C1` [IROFULVEN]?
A: IC50 (MDA-MB-231): 316 nM; IC50 [3]: 158 nM; IC50 [4]: 251 nM; IC50 [5]: 251 nM; IC50 (786-0): 200 nM; IC50 [6]: 200 nM; IC50 (Malme-3M): 200 nM; Ratio IC50 [7]: 4.1; IC50 [8]: 251 nM; IC50 [9]: 316 nM; IC50 (NCI-H226): 200 nM; IC50 (NCI-H322M): 251 nM; IC50 [2]: 70 nM; IC50 [10]: 200 nM; IC50 [11]: 158 nM; IC50 (SK-MEL-28): 631 nM; IC50 [12]: 50.1 nM; IC50 (NCI-H23): 79.4 nM; IC50 [13]: 316 nM; IC50 (MCF7): 251 nM; IC50 [14]: 158 nM; IC50 [1]: 290 nM; TGI (MV522): Active; IC50 (M14): 251 nM; IC50 [15]: < 100 nM; IC50 [16]: 200 nM; IC50 [17]: 251 nM; IC50 (A498): 200 nM; IC50 [18]: 631 nM; IC50 [19]: 251 nM; IC50 [20]: 158 nM; IC50 (SK-MEL-2): 200 nM; IC50 [21]: 316 nM; IC50 [22]: 316 nM; IC50 [23]: 200 nM; IC50 (NCI-H522): 158 nM; IC50 [24]: 631 nM; IC50 (T47D): 200 nM; IC50 [25]: 158 nM; IC50 [26]: 251 nM; IC50 (U-251): 316 nM; IC50 [27]: 316 nM; IC50 [28]: 251 nM; IC50 [29]: 158 nM; IC50 (EKVX): 200 nM; IC50 (A549): < 126 nM; IC50 (KM12): 631 nM; IC50 (SN12C): 398 nM; IC50 [30]: 316 nM; IC50 (NCI-H460): < 50.1 nM; IC50 [31]: 251 nM; IC50 (HT-29): 251 nM; IC50 [32]: 251 nM; IC50 (SK-MEL-5): 158 nM; IC50 (ACHN): 251 nM; IC50 (MDA-MB-435): 1580 nM

Q: What does the source list for `CC1=C(CN(O)C(N)=O)C2=C(C)C3(CC3)[C@@](C)(O)C(=O)C2=C1` [LP-184]?
A: IC50 (MDA-MB-231): 251 nM; IC50 [3]: 25.1 nM; IC50 [4]: 50.1 nM; IC50 [5]: 398 nM; IC50 (786-0): 126 nM; IC50 [6]: 158 nM; IC50 (Malme-3M): 126 nM; Ratio IC50 [7]: 41.9; IC50 [8]: 100 nM; IC50 [9]: 39.8 nM; IC50 (NCI-H226): 200 nM; IC50 (NCI-H322M): 100 nM; IC50 [2]: 210 nM; IC50 [10]: 31.6 nM; IC50 [11]: 25.1 nM; IC50 (SK-MEL-28): 126 nM; IC50 [12]: 15.8 nM; IC50 (NCI-H23): 15.8 nM; IC50 [13]: 158 nM; IC50 (MCF7): 1260 nM; IC50 [14]: 25.1 nM; IC50 [1]: 8800 nM; TGI (MV522): Active; IC50 (M14): 200 nM; IC50 [15]: < 10 nM; IC50 [16]: 25.1 nM; IC50 [17]: 50.1 nM; IC50 (A498): 31.6 nM; IC50 [18]: 316 nM; IC50 [19]: 20 nM; IC50 [20]: 20 nM; IC50 (SK-MEL-2): 398 nM; IC50 [21]: 126 nM; IC50 [22]: 126 nM; IC50 [23]: 316 nM; IC50 (NCI-H522): 1000 nM; IC50 [24]: 15800 nM; IC50 (T47D): 63.1 nM; IC50 [25]: 25.1 nM; IC50 [26]: 316 nM; IC50 (U-251): 126 nM; IC50 [27]: 501 nM; IC50 [28]: 251 nM; IC50 [29]: 12.6 nM; IC50 (EKVX): 316 nM; IC50 (A549): < 10 nM; IC50 (KM12): 398 nM; IC50 (SN12C): 316 nM; IC50 [30]: 50.1 nM; IC50 (NCI-H460): < 10 nM; IC50 [31]: 31.6 nM; IC50 (HT-29): 126 nM; IC50 [32]: 158 nM; IC50 (SK-MEL-5): 63.1 nM; IC50 (ACHN): 31.6 nM; IC50 (MDA-MB-435): 398 nM
